{
  "source": "ChEMBL document CHEMBL5113451",
  "about": "“Discovery of 2-thiobenzimidazoles as noncovalent inhibitors of SARS-CoV-2 main protease” (Bioorg Med Chem Lett, 2022)",
  "key": {"[1]": {"target": "Replicase polyprotein 1ab (Severe acute respiratory syndrome coronavirus 2) (UniProt P0DTD1)", "experiment": "Inhibition of His6-tagged SARS-CoV-2 main protease expressed in Escherichia coli BL21 (DE3) assessed as residual enzyme activity using DABCYL-KTSAVLQ1SGFRKM-E(EDANS)-NH2 as substrate at 50 uM preincubated for 15 mins followed by substrate addition by FRET analysis", "outline": "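Compound at 50 µM preincubated 15 min at 30 °C before dabcyl-edans peptide added. Fluorescence read every 90 s for about 2.5 h, baseline subtracted.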"}, "[2]": {"target": "T1, Replicase polyprotein 1ab (Severe acute respiratory syndrome coronavirus 2, UniProt P0DTD1)", "experiment": "Inhibition of His6-tagged SARS-CoV-2 main protease expressed in Escherichia coli BL21 (DE3) using DABCYL-KTSAVLQ1SGFRKM-E(EDANS)-NH2 as substrate preincubated for 15 mins followed by substrate addition by FRET analysis", "outline": "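Inhibitor preincubated 15 min at 30 °C, then dabcyl-edans substrate added. Fluorescence followed at 90 s intervals. […] Three independent experiments.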"}, "[3]": {"target": "T1, Replicase polyprotein 1ab", "experiment": "Inhibition of His6-tagged SARS-CoV-2 main protease expressed in Escherichia coli BL21 (DE3) using DABCYL-KTSAVLQ1SGFRKM-E(EDANS)-NH2 as substrate preincubated for 15 mins followed by substrate addition in presence of Triton-X by FRET analysis"}},
  "data": [
    {"smiles": "O=C(CSc1nc2cc(Cl)ccc2n1Cc1ccccc1)N1CCNC1=O", "values": [
      {"measurement": "Activity", "setting": "[1]", "result": 50, "unit": "%"},
      {"measurement": "IC50", "setting": "[2]", "result": 24.2, "unit": "µM"},
      {"measurement": "IC50", "setting": "[3]", "result": 24.2, "unit": "µM"}
    ]},
    {"smiles": "COCCn1c(C(=O)NCC(O)c2ccccc2)nc2ccccc2c1=O", "note": "(configuration not stated)", "values": [
      {"measurement": "Activity", "setting": "[1]", "result": 50, "unit": "%"},
      {"measurement": "IC50", "setting": "[3]", "result": 54, "unit": "µM"}
    ]},
    {"smiles": "Cc1ccc2c(c1)nc(SC(Cc1ccccc1)C(=O)N1CCNC1=O)n2Cc1ccccc1", "note": "(configuration not stated)", "values": [
      {"measurement": "IC50", "setting": "[2]", "result": 32.4, "unit": "µM"}
    ]},
    {"smiles": "COc1cc2c(cc1Cl)nc(SCC(=O)N1CCOC1=O)n2Cc1ccccc1", "values": [
      {"measurement": "IC50", "setting": "[2]", "result": 52.5, "unit": "µM"}
    ]},
    {"smiles": "O=C1OCCN1C(=O)C(Cc1ccccc1)Sc1nc2cc(Cl)ccc2n1Cc1ccccc1", "note": "(configuration not stated)", "values": [
      {"measurement": "IC50", "setting": "[2]", "result": 26.7, "unit": "µM"}
    ]},
    {"smiles": "O=C(CSc1nc2cc(Cl)ccc2n1Cc1ccccc1)N1CCOC1=O", "values": [
      {"measurement": "IC50", "setting": "[2]", "result": 62.2, "unit": "µM"}
    ]},
    {"smiles": "COc1cc2c(cc1Cl)nc(SC(Cc1ccco1)C(=O)N1CCOC1=O)n2Cc1ccccc1", "note": "(configuration not stated)", "values": [
      {"measurement": "IC50", "setting": "[2]", "result": 27.7, "unit": "µM"}
    ]},
    {"smiles": "COc1ccc2nc(SC(Cc3ccco3)C(=O)N3CCOC3=O)n(Cc3ccccc3)c2c1", "note": "(configuration not stated)", "values": [
      {"measurement": "IC50", "setting": "[2]", "result": 53.9, "unit": "µM"}
    ]},
    {"smiles": "O=C1OCCN1C(=O)C(Cc1ccco1)Sc1nc2cc(Cl)c(Cl)cc2n1Cc1ccccc1", "note": "(configuration not stated)", "values": [
      {"measurement": "IC50", "setting": "[2]", "result": 30.8, "unit": "µM"}
    ]},
    {"smiles": "Cc1ccc2c(c1)nc(SC(Cc1ccccc1)C(=O)N1CCOC1=O)n2Cc1ccccc1", "note": "(configuration not stated)", "values": [
      {"measurement": "IC50", "setting": "[2]", "result": 36.5, "unit": "µM"}
    ]},
    {"smiles": "O=C1OCCN1C(=O)C(Cc1ccco1)Sc1nc2ccc(O)cc2n1Cc1ccccc1", "note": "(configuration not stated)", "values": [
      {"measurement": "IC50", "setting": "[2]", "result": 55.8, "unit": "µM"}
    ]},
    {"smiles": "O=C(CSc1nc2cc(Cl)c(Cl)cc2n1Cc1ccccc1)N1CCOC1=O", "values": [
      {"measurement": "IC50", "setting": "[2]", "result": 29.5, "unit": "µM"}
    ]},
    {"smiles": "O=C1OCCN1C(=O)C(Cc1ccco1)Sc1nc2cc(Cl)c(O)cc2n1Cc1ccccc1", "note": "(configuration not stated)", "values": [
      {"measurement": "IC50", "setting": "[2]", "result": 46.1, "unit": "µM"}
    ]},
    {"smiles": "CC(C)(C)c1ccc2c(c1)nc(SCC(=O)N1CCOC1=O)n2Cc1ccccc1", "values": [
      {"measurement": "IC50", "setting": "[2]", "result": 35.1, "unit": "µM"}
    ]},
    {"smiles": "CC(C)(C)c1ccc2c(c1)nc(SC(Cc1ccccc1)C(=O)N1CCOC1=O)n2Cc1ccccc1", "note": "(configuration not stated)", "values": [
      {"measurement": "IC50", "setting": "[2]", "result": 29.5, "unit": "µM"}
    ]},
    {"smiles": "O=C1OCCN1C(=O)C(Cc1ccco1)Sc1nc2ccc(Cl)cc2n1Cc1ccccc1", "note": "(configuration not stated)", "values": [
      {"measurement": "IC50", "setting": "[2]", "result": 52.9, "unit": "µM"}
    ]},
    {"smiles": "O=C(CSc1nc2cc(Cl)c(O)cc2n1Cc1ccccc1)N1CCOC1=O", "values": [
      {"measurement": "IC50", "setting": "[2]", "result": 35.8, "unit": "µM"}
    ]},
    {"smiles": "O=C1NCCN1C(=O)C(Cc1ccccc1)Sc1nc2cc(Cl)ccc2n1Cc1ccccc1", "note": "(configuration not stated)", "values": [
      {"measurement": "IC50", "setting": "[2]", "result": 29.9, "unit": "µM"}
    ]},
    {"smiles": "O=C1OCCN1C(=O)C(Cc1ccco1)Sc1nc2cc(Cl)ccc2n1Cc1ccccc1", "note": "(configuration not stated)", "values": [
      {"measurement": "IC50", "setting": "[2]", "result": 14.9, "unit": "µM"}
    ]}
  ]
}
